Experimental data from ChEMBL document CHEMBL3526154, “Metabolism, pharmacokinetics, tissue distribution, and stability studies of the prodrug analog of an anti-hepatitis B virus dinucleoside phosphorothioate” (Drug Metab Dispos, 2012).

Legend:
[1] = test system: Liver microsome; assay: (§1) Drug metabolism in human liver microsomes assessed as Rp,Sp-dinucleotide-1 (O-((2R,3S,5R)-5-(6-amino-9H-purin-9-yl)-3-hydroxytetrahydrofuran-2-yl)methyl O-(2R,3R,4R,5R)-5-(2,4-dioxo-3,4-dihydropyrimidin-1(2H)-yl)-2-(hydroxymethyl)-4-methoxytetrahydrofuran-3-yl S-hydrogen phosphorothioate) metabolite formation at 10 uM incubated up to 8 hrs by LC/MS analysis; format: ADME
Outline: (§2)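 Microsomes (1 mg/ml) pretreated 15 min on ice with alamethicin (10 µg/ml). Incubated with prodrug (10 µM final), NADPH 1.3 mM and UDP-GlcUA 5 mM in PBS at 37°C with shaking. Sampled at 1, 4, 6 and 8 h and quenched with acetonitrile. Supernatant lyophilised, reconstituted in water, analysed by C18 HPLC and by LC/MS.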

[2] = as §1, with “S9 fraction” for “microsomes”, “uM” for “uM incubated up to 8 hrs”; format: ADME, subcellular; conditions: s9, 10 µM
Outline: (§3)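 Pooled human liver S9 (1 mg/ml) pretreated 15 min on ice with alamethicin (10 µg/ml). Incubated with prodrug (10 µM), NADPH 1.3 mM, UDP-GlcUA 5 mM, S-adenosylmethionine 0.1 mM, PAPS 0.1 mM and acetyl-CoA 1 mM in PBS at 37°C with shaking. Sampled at 1, 4 and 6 h, acetonitrile-quenched, then analysed by HPLC and LC/MS.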

[3] = as §1, with “S9 fraction” for “microsomes”, “uM” for “uM incubated up to 8 hrs”, “HPLC” for “LC/MS”; format: ADME, subcellular; conditions: s9, 10 µM; outline: as §3
[4] = test system: Liver microsome; assay: as §1, with “HPLC” for “LC/MS”; format: ADME; outline: as §2
[5] = Half life of the compound in simulated gastric fluid by HPLC analysis; format: ADME
Outline: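 Stock of 2 mg/100 µl in DMSO; 10 µl added to 200 µl simulated gastric fluid (NaCl, porcine pepsin, HCl, pH 1.2) or simulated intestinal fluid (KH2PO4, NaOH, pancreatin, pH 6.8), 37°C. Aliquots at 15 min, 30 min, 1 h, 3 h were quenched with acetonitrile (SGF neutralised to pH 7.0), centrifuged, lyophilised, reconstituted in water, analysed by C18 HPLC.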

[6] = Time for almost complete conversion of the compound to 1 in simulated intestinal fluid by HPLC analysis
[7] = test system: Liver; assay: Drug level in human liver S9 fraction treated with Rp,Sp-dinucleotide-2 at 10 uM by LC/MS analysis; format: ADME, subcellular; conditions: s9, 10 µM
Outline: (§4)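 Pooled human liver S9 (1 mg/ml), alamethicin-treated (10 μg/ml, 15 min on ice), with NADPH 1.3 mM, UDP-GlcUA 5 mM in 1× PBS; substrate 10 μM final. Incubated 37°C shaking; sampled 1, 4, 6 h, acetonitrile quench, centrifuged, supernatant lyophilised, reconstituted in water; HPLC (C18, 25°C, 5–50% acetonitrile in 0.1 M NH4OAc over 45 min) and LC/MS.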

[8] = Stability of the compound in simulated intestinal fluid by HPLC analysis; format: ADME; conditions: simulated gi fluid
Outline: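 Simulated intestinal fluid: KH2PO4 6.8 g/l with NaOH, pancreatin 10 g/l, pH 6.8. DMSO stock (2 mg/100 μl), 10 μl added to 200 μl SIF, 37°C; aliquots at 15 min, 30 min, 1 h, 3 h quenched with acetonitrile, centrifuged, supernatant lyophilised, reconstituted in water, analysed by C18 HPLC.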

[9] = test system: Liver; assay: Drug level in human liver S9 fraction treated with Rp,Sp-dinucleotide-2 at 10 uM by HPLC analysis; format: ADME, subcellular; conditions: s9, 10 µM; outline: as §4
[10] = test system: Liver microsome; assay: Drug level in human liver microsomes treated with Rp,Sp-dinulceotide-2 at 10 uM incubated up to 8 hrs by LC/MS analysis; format: ADME
Outline: (§5)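 Liver microsomes 1 mg/ml pretreated with alamethicin 10 μg/ml on ice 15 min; NADPH 1.3 mM and UDP-GlcUA 5 mM added in 1× PBS, substrate 10 μM final. Shaking bath at 37°C; aliquots at 1, 4, 6, 8 h quenched with acetonitrile, centrifuged, supernatant lyophilised and redissolved in water; analysed by C18 HPLC (5–50% acetonitrile/0.1 M NH4OAc gradient) and LC/MS.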

[11] = test system: Liver microsome; assay: Drug level in human liver microsomes treated with Rp,Sp-dinulceotide-2 at 10 uM incubated up to 8 hrs by HPLC analysis; format: ADME; outline: as §5

Row | Drug metabolism [7] | Stability [8] | Drug metabolism [9] | Drug metabolism [10] | Drug metabolism [11] | SMILES | Drug metabolism [1] | Drug metabolism [2] | Drug metabolism [3] | Drug metabolism [4] | half-life [5] | time for complete conversion [6]
1 | – | – | – | – | – | CO[C@@H]1[C@H](OP(=O)(OC[C@H]2O[C@@H](n3cnc4c(N)ncnc43)C[C@@H]2O)SCOC(=O)OC(C)C)[C@@H](CO)O[C@H]1n1ccc(=O)[nH]c1=O (some centres not stated) [INARIGIVIR SOPROXIL] | metabolite_detected | metabolite_detected | metabolite_detected | metabolite_detected | > 3 h | 180 min
2 | metabolite_detected | Stable | metabolite_detected | metabolite_detected | metabolite_detected | CO[C@@H]1[C@H](OP(=O)(S)OC[C@H]2O[C@@H](n3cnc4c(N)ncnc43)C[C@@H]2O)[C@@H](CO)O[C@H]1n1ccc(=O)[nH]c1=O (some centres not stated) [INARIGIVIR] | – | – | – | – | < 0.25 h | –
